Experimental data collected from several papers.
Each line is one published result; the experiments were not run side by side.
Organism: Staphylococcus aureus
Effect on: microbial growth

`Clc1ccc(Cn2c(-c3ccc(Cl)cc3)nc3ccccc32)cc1` gave an MIC of 8 µg/mL (broth dilution; ATCC29213 MSSA).
With `CC(C)Oc1c(NC(=O)c2ccc(NC(=O)[C@H](CC(N)=O)NC(=O)c3ccc(NC(=O)c4ccccc4[N+](=O)[O-])cc3)cc2)ccc(C(=O)Nc2ccc(C(=O)O)cc2)c1O` the MIC was greater than 64 µg/mL (ATCC29213).
`O=[N+]([O-])c1ccc(-c2nc3ccccc3n2Cc2ccccc2)cc1` has an MIC of 4 µg/mL (broth dilution; ATCC29213 MSSA).
`O=C1NC(=S)S/C1=C\c1ccc(-c2ccc(N(c3ccccc3)c3ccccc3)cc2)cc1` gave an MIC of 500 µg/mL (broth dilution; ATCC6538).
For `Cc1ccc(C)n1-c1ccc(-c2nnc(-c3ccc(N(C)C)cc3)[nH]2)cc1`, the MIC was 8 µg/mL (broth dilution; ATCC11632; 18 h).
The MIC of `CN(C)[C@@H]1C(O)=C(C(N)=O)C(=O)[C@@]2(O)C(O)=C3C(=O)c4c(O)cccc4[C@@](C)(O)[C@H]3C[C@@H]12` is reported as 0.15 µM (broth dilution; 25923).
`CC1(C)S[C@@H]2[C@H](NC(=O)[C@H](N)c3ccccc3)C(=O)N2[C@H]1C(=O)O` gave an MIC of 64 µg/mL (broth dilution; 6917).
The MIC of `Cc1cc(C(=O)Nc2ccc(C(=O)N[C@@H](CC(N)=O)C(=O)Nc3ccc(C(=O)Nc4ccc(C(=O)Nc5ccc(C(=O)O)cc5)c(O)c4OC(C)C)cc3)cc2)ccc1C#N` is reported as 2 µg/mL (ATCC29213).
`CC[C@H](CO)Nc1nc(NCc2ccccc2)c2ncn(C(C)C)c2n1` has an MIC of greater than 30 µM (NCTC8325).
`CSc1nc(C)c(Cl)c(O)n1` has an MIC of greater than 128 µg/mL.
`CC[C@H]1OC(=O)[C@H](C)[C@@H](O[C@H]2C[C@@](C)(OC)[C@@H](O)[C@H](C)O2)[C@H](C)[C@@H](O[C@@H]2O[C@H](C)C[C@H](N(C)C)[C@H]2O)[C@](C)(O)C[C@@H](C)C(=O)[C@H](C)[C@@H](O)[C@]1(C)O` has an MIC of greater than 100 µM (129; clinical isolate).
`C/C=C(\C)c1cc(O)c(C)c(OC(=O)c2c(C)cc(O)c(Cl)c2O)c1` gave an MIC of 8 µg/mL (broth dilution; ATCC29213).
`Cc1cc(Cl)cc2sc(N(CCCn3ccnc3)C(=O)c3ccc[nH]3)nc12` has an MIC of 1.3 µM (ATCC25923).
`O=C1NC(=S)N/C1=C\c1ccc(-c2ccc(N(c3ccccc3)c3ccccc3)cc2)cc1` has an MIC of greater than 1000 µg/mL (broth dilution; ATCC25923).
`O=C(c1ccc(/C=C/c2n[nH]c3ccccc23)cc1)N1CCNCC1` gave an MIC of greater than 30 µM (NCTC8325).
`CO[C@H]1[C@H](O[C@H]([C@H]2O[C@@H](n3ccc(=O)[nH]c3=O)[C@H](O)[C@@H]2O)[C@H](NCCCNC(=O)[C@@H](NC(=O)[C@@H](NC(=O)N[C@H](C(=O)O)C(C)C)[C@@H]2CCNC(=N)N2)[C@@H](O)C(C)C)C(=O)O)O[C@H](CN)[C@H]1O` has an MIC of greater than 32 µg/mL (NEWMAN).
With `Cc1ccc(NCc2ccc(Oc3ccccn3)cc2)cc1` the MIC was 1.8 µg/mL.
The MIC of `O=C(O)CN1C(=O)/C(=C/c2c3ccccc3c(-c3ccc(N(c4ccccc4)c4ccccc4)cc3)c3ccccc23)SC1=S` is reported as greater than 1000 µg/mL (broth dilution; ATCC25923).
The MIC of `COc1c(C)c(OCc2ccccc2)c(C)c(O)c1C(=O)/C=C/c1ccccc1` is reported as 5000 µg/mL (broth dilution; ATCC25923).
The MIC of `CC(C)Oc1c(NC(=O)c2ccc(NC(=O)[C@H](CC(N)=O)NC(=O)c3ccc(NC(=O)c4ccc(N)cc4)cc3)cc2)ccc(C(=O)Nc2ccc(C(=O)O)cc2)c1O` is reported as greater than 64 µg/mL (ATCC29213).
With `Clc1ccc(-c2nc3ccccc3n2Cc2ccccc2)cc1Cl` the MIC was 8 µg/mL (broth dilution; ATCC29213 MSSA).
For `CC1(C)S[C@@H]2[C@H](NC(=O)COc3ccccc3)C(=O)N2[C@H]1C(=O)O`, the MIC was greater than 128 µg/mL (broth dilution; MRSA; 18 h; clinical isolate).
`CCCCCCC#Cc1cncc(-c2nnc(SCc3ccc([N+](=O)[O-])cc3)n2C)c1` has an MIC of no less than 20 µg/mL (MRSA; drug-resistant strain).
For `O=C1NC(=S)S/C1=C\c1c2ccccc2c(-c2ccc(N(c3ccccc3)c3ccccc3)cc2)c2ccccc12`, the MIC was greater than 1000 µg/mL (broth dilution; ATCC25923).
For `CN[C@H](CC(C)C)C(=O)N[C@H]1C(=O)N[C@@H](CC(N)=O)C(=O)N[C@H]2C(=O)N[C@H]3C(=O)N[C@H](C(=O)N[C@H](C(=O)O)c4cc(O)cc(O)c4-c4cc3ccc4O)[C@H](O)c3ccc(c(Cl)c3)Oc3cc2cc(c3O[C@@H]2O[C@H](CO)[C@@H](O)[C@H](O)[C@H]2O[C@H]2C[C@](C)(N)[C@H](O)[C@H](C)O2)Oc2ccc(cc2Cl)[C@H]1O`, the MIC was 1 µg/mL (broth dilution; ATCC43300 MRSA; 18 h).
For `O=C1NC(=S)N/C1=C\c1c2ccccc2c(-c2ccc(N(c3ccccc3)c3ccccc3)cc2)c2ccccc12`, the MIC was greater than 1000 µg/mL (broth dilution; ATCC25923).
With `CC(C)n1nc(-c2ccc3oc(N)nc3c2)c2c(N)ncnc21` the MIC was greater than 30 µM (NCTC8325).
With `CC(C)Oc1c(NC(=O)c2ccc(NC(=O)[C@H](CC(N)=O)NC(=O)c3ccc(NC(=O)c4cc(C#N)cn4C)cc3)cc2)ccc(C(=O)Nc2ccc(C(=O)O)cc2)c1O` the MIC was 64 µg/mL (ATCC29213).
With `C[C@H]1c2cccc(O)c2C(=O)C2=C(O)[C@]3(O)C(=O)C(C(N)=O)=C(O)[C@@H](N(C)C)[C@@H]3[C@@H](O)[C@@H]21` the MIC was 6.25 µg/mL (clinical isolate).
`CC1=NN(CNC(=O)c2ccccc2)C(=O)C1=NNn1c(-c2ccccc2)nc2ccccc2c1=O` has an MIC of 51.9 µM (broth dilution; 24 h).
The MIC of `COc1cc(C(=O)Nc2ccc(C(=O)N[C@@H](CC(N)=O)C(=O)Nc3ccc(C(=O)Nc4ccc(C(=O)Nc5ccc(C(=O)O)cc5)c(O)c4OC(C)C)cc3)cc2)ccc1C#N` is reported as greater than 64 µg/mL (ATCC29213).
`c1ccc2[nH]c(-c3ccc4c(c3)OCO4)nc2c1` has an MIC of 128 µg/mL (broth dilution; ATCC29213 MSSA).
`C/C=C(\C)c1cc(OC(=O)c2c(C)c(Cl)c(O)c(Cl)c2O)c(C)c(O)c1C(=O)O` gave an MIC of 64 µg/mL (broth dilution; ATCC29213).
With `CS(=O)(=O)c1cccc(-c2nnc(NC(=O)c3ccc(-c4ccccc4)cc3)o2)c1` the MIC was greater than 128 µg/mL.
`Cc1ccc2nc(-c3cccc(O)c3)[nH]c2c1` has an MIC of 32 µg/mL (broth dilution; ATCC29213 MSSA).
For `C[n+]1c(/C=C/c2c[nH]c3ccccc23)cc(/C=C2\Sc3ccccc3N2CCCN2CCCC2)c2ccccc21.[I-]`, the MIC was 4 µg/mL (broth dilution; ATCCBAA44).
For `O=C(C[n+]1cc(-c2ccc(Cl)cc2)n2c1CCC2)Nc1ccc(Cl)c(Cl)c1`, the MIC was 4 µg/mL.
The MIC of `CN[C@H](CC(C)C)C(=O)N[C@H]1C(=O)N[C@@H](CC(N)=O)C(=O)N[C@H]2C(=O)N[C@H]3C(=O)N[C@H](C(=O)N[C@H](C(=O)O)c4cc(O)cc(O)c4-c4cc3ccc4O)[C@H](O)c3ccc(c(Cl)c3)Oc3cc2cc(c3O[C@@H]2O[C@H](CO)[C@@H](O)[C@H](O)[C@H]2O[C@H]2C[C@](C)(N)[C@H](O)[C@H](C)O2)Oc2ccc(cc2Cl)[C@H]1O` is reported as 1 µg/mL (broth dilution; 16339).
`Oc1ccc(-c2nc(-c3ccc(F)cc3)c(-c3ccncc3)[nH]2)cc1` has an MIC of greater than 30 µM (NCTC8325).
`O=C1C=CC(=O)c2c1ccc1c2[nH]c2ccccc21` has an MIC of 4 µg/mL (ATCC29213).
`CC(=O)NC[C@H]1CN(c2ccc(N3CCOCC3)c(F)c2)C(=O)O1` has an MIC of 32 µM (broth dilution; MRSA NRS119; drug-resistant strain).
`C[C@@H]1[C@H](O)[C@@H](C)/C=C/C=C/C=C/C=C/C=C/C=C/C=C/[C@H](O[C@@H]2O[C@H](C)[C@@H](O)[C@H](N)[C@@H]2O)C[C@@H]2O[C@](O)(C[C@@H](O)C[C@@H](O)[C@H](O)CC[C@@H](O)C[C@@H](O)CC(=O)O[C@H]1C)C[C@H](O)[C@H]2C(=O)O` gave an MIC of greater than 128 µg/mL (broth dilution; MB2865).
`CO[C@H]1/C=C/O[C@@]2(C)Oc3c(C)c(O)c4c(O)c(c(/C=N/N5CCN(C)CC5)c(O)c4c3C2=O)NC(=O)/C(C)=C\C=C\[C@H](C)[C@H](O)[C@@H](C)[C@@H](O)[C@@H](C)[C@H](OC(C)=O)[C@@H]1C` gave an MIC of 0.009 to 0.018 µM (NCTC8325).
`COc1c(C)c(OC(=O)c2ccccc2)c(C)c(O)c1C(=O)/C=C/c1ccccc1` has an MIC of 5000 µg/mL (broth dilution; ATCC25923).
With `CCOc1ccc(-c2nc3ccccc3[nH]2)cc1` the MIC was 256 µg/mL (broth dilution; ATCC29213 MSSA).
The MIC of `CC1=NN(CNc2ccc(O)cc2)C(=O)C1=NNn1c(-c2ccccc2)nc2ccccc2c1=O` is reported as 53.5 µM (broth dilution; 24 h).
With `Cc1c(CN(C)C(=O)/C=C/c2cnc3c(c2)CC(CCN)C(=O)N3)oc2ccccc12.Cl` (stereo not shown) the MIC was 0.125 µg/mL (broth dilution; ATCC29213).
`Cc1ccc2nc(-c3ccco3)[nH]c2c1` has an MIC of 256 µg/mL (broth dilution; ATCC29213 MSSA).
`O=C(O)CN1C(=O)/C(=C/c2ccc(-c3ccc(N(c4ccccc4)c4ccccc4)cc3)c3ccccc23)SC1=S` gave an MIC of 1000 µg/mL (broth dilution; ATCC6538).
The MIC of `Cc1cccc(-c2[nH]c(C(C)(C)C)nc2-c2ccc3nccnc3c2)n1` is reported as greater than 30 µM (NCTC8325).
The MIC of `Cc1ccc2nc(-c3cccnc3)[nH]c2c1` is reported as 64 µg/mL (broth dilution; ATCC29213 MSSA).
`CC(C)Oc1c(NC(=O)c2ccc(NC(=O)[C@H](CC(N)=O)NC(=O)c3ccc(-c4nn[nH]c4-c4ccc(C#N)cc4)cc3)cc2)ccc(C(=O)Nc2ccc(C(=O)O)cc2)c1O` has an MIC of greater than 64 µg/mL (ATCC29213).
The MIC of `O=[N+]([O-])c1cnc2ccccc2c1O` is reported as greater than 128 µg/mL.
With `Cc1cc(Nc2ncnc3ccc(NC4=NC(C)(C)CO4)cc23)ccc1Oc1ccn2ncnc2c1` the MIC was greater than 30 µM (NCTC8325).
`N=C(N)NN=Cc1ccc(OC/C=C\COc2ccc(C=NNC(=N)N)cc2)cc1` has an MIC of no more than 3 µg/mL (USA300; 16 h).
The MIC of `C/C=C(\C)c1cc(O)c(C)c(OC(=O)c2c(C)c(Cl)c(O)c(Cl)c2O)c1` is reported as 4 µg/mL (broth dilution; MRSA).
The MIC of `CC(C)Oc1c(NC(=O)c2ccc(NC(=O)[C@H](CC(N)=O)NC(=O)c3ccc(NC(=O)c4ccccc4)cc3)cc2)ccc(C(=O)Nc2ccc(C(=O)O)cc2)c1O` is reported as greater than 64 µg/mL (ATCC29213).
The MIC of `COc1cc2nccc(Oc3ccc(NC(=O)Nc4cc(C)on4)c(Cl)c3)c2cc1OC` is reported as greater than 30 µM (NCTC8325).
